Measurements from PubChem BioAssay AID493234 (Broad Institute, 2011).
Values joined by “and” are separate entries in the source; they are usually repeats but may differ in a detail not shown here. Identical values can stand only once. Active and inactive are the calls of the source.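 The calls were made as follows: active = fitted curve rises to an activation of 500 at or below the top valid dose; inactive = the rest, including activity in the falling direction.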

Tested on: not listed separately
Assay: HRE-luciferase activation in zinc medium, dose response, mechanism study for HIF pathway activator project, cell-based, U2OS, luminescence, dry powder, set 2 (AID 493234)
Conditions: U2OS HRE-luciferase, zinc medium, luminescence; at 38 µM (top of the series)
How it was run: (§1)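 schedule = 24 h cell growth at 37 °C, then 24 h compound exposure | system = U2OS cells with stable HRE-luciferase reporter | detection = Steady-Glo luminescence | compound dosing = 8 concentrations, 3-fold dilution steps | probe or stimulus = zinc sulfate, 50 µM final, added before compound addition | buffer or medium = phenol red-free DMEM with 10% FBS, without hygromycin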

| Compound | activation |
| --- | --- |
| Oc1ccc(CNC2CCc3ccccc32)c2cccnc12 (configuration not stated) | -23.4% (inactive) |
| Oc1ccc(CN2CCC(Cc3ccccc3)CC2)c2cccnc12 | -5.34% (inactive) |
| CN1CCN(C(=O)c2cc(-c3ccccc3)on2)CC1 | -12.5% (inactive) |
| O=C(NCC1CC1)c1cc(-c2ccccc2)on1 | 386% (inactive) |
| CC(C)(C)OC(=O)N1CCN(Cc2ccc(O)c3ncccc23)CC1 | 4.29% (inactive) |
| O=C(Nc1nc(-c2ccccc2)cs1)c1cc(-c2ccccc2)on1 | -1.71% (inactive) |
| CN(C)CCNC(=O)c1cc(-c2ccccc2)on1 | 9.51% (inactive) |
| Cn1c(NC(=O)c2cc(-c3ccccc3)on2)nc2ccccc21 | -0.203% (inactive) |
| O=C(NCCN1CCCCC1)c1cc(-c2ccccc2)on1 | 32.2% (inactive) |
| Cn1c(-c2ccccc2)cnc1Nc1nc(-c2ccccn2)nnc1-c1ccccc1 | 109% (inactive) |
| O=C(NCCCO)c1cc(-c2ccccc2)on1 | 325% (inactive) |
| O=C(Nc1cnc2ccccc2c1)c1cc(-c2ccccc2)on1 | 10.1% (inactive) |
| c1ccc(-c2nnc(-c3ccccn3)nc2Nc2cnc3ccccc3n2)cc1 | -25.9% (inactive) |
| c1ccc(-c2csc(Nc3nc(-c4ccccn4)nnc3-c3ccccc3)n2)cc1 | 86.1% (inactive) |
| O=C(c1cc(-c2ccccc2)on1)N1CCC(N2CCOCC2)CC1 | 1.96% (inactive) |
| O=C(NCCCN1CCOCC1)c1cc(-c2ccccc2)on1 | 449% (inactive) |
| Oc1ccc(CN2CCC3CCCCC3C2)c2cccnc12 (configuration not stated) | 275% (inactive) |
| Cc1ccc(NC(=O)c2cc(-c3ccccc3)on2)cn1 | 20.6% (inactive) |
| c1ccc(-c2nnc(-c3ccccn3)nc2Nc2nc3ccccc3s2)cc1 | -16.5% (inactive) |
| O=C(NCc1ccccc1)c1cc(-c2ccccc2)on1 | 32.9% (inactive) |
| O=C(Nc1nnc(-c2ccccc2)s1)c1cc(-c2ccccc2)on1 | 4.85% (inactive) |
| O=C(c1cc(-c2ccccc2)on1)N1CCc2cccnc21 | 3.59% (inactive) |
| O=C(c1cc(-c2ccccc2)on1)N1CCC(CO)CC1 | -4.31% (inactive) |
| Oc1ccc(CNC2Cc3ccccc3C2)c2cccnc12 | 217% (inactive) |

| Compound | activation |
| --- | --- |
| OCC1CCN(Cc2ccc(O)c3ncccc23)CC1 | 12.5% (inactive) |
| c1ccc(-c2cnc(Nc3nc(-c4ccccn4)nnc3-c3ccccc3)s2)cc1 | 19.5% (inactive) |
| O=C(Nc1cn2ccccc2n1)c1cc(-c2ccccc2)on1 | 7.47% (inactive) |
| Cn1c(-c2ccccc2)cnc1NC(=O)c1cc(-c2ccccc2)on1 | 9.13% (inactive) |
| O=C(c1cc(-c2ccccc2)on1)N1CCN(c2ccncc2)CC1 | -5.2% (inactive) |
| Cc1ccc(CNC(=O)c2cc(-c3ccccc3)on2)cc1 | -6.78% (inactive) |
| O=C(NCCN1CCOCC1)c1cc(-c2ccccc2)on1 | 430% (inactive) |
| O=C(Nc1ncc2ccccc2n1)c1cc(-c2ccccc2)on1 | 34.5% (inactive) |
| CC1CN(Cc2ccc(O)c3ncccc23)CC(C)O1 (configuration not stated) | -5.99% (inactive) |
| O=C(NC1CCc2ccccc2C1)c1cc(-c2ccccc2)on1 (configuration not stated) | -5.89% (inactive) |
| Cc1cccc(NC(=O)c2cc(-c3ccccc3)on2)n1 | 24.2% (inactive) |
| O=C(NC1Cc2ccccc2C1)c1cc(-c2ccccc2)on1 | 56% (inactive) |
| Oc1ccc(CN2CCc3ccccc3C2)c2cccnc12 | -19.3% (inactive) and -19.9% (inactive) |
| O=C(Nc1ncc(-c2ccccc2)o1)c1cc(-c2ccccc2)on1 | -4.08% (inactive) |
| Cc1ccccc1CNC(=O)c1cc(-c2ccccc2)on1 | 15.2% (inactive) |
| Cc1cccc(CNC(=O)c2cc(-c3ccccc3)on2)c1 | -0.529% (inactive) |
| N#CC1(c2ccccc2)CCN(Cc2ccc(O)c3ncccc23)CC1 | 27.6% (inactive) |
| O=C(NCC1CCCCC1)c1cc(-c2ccccc2)on1 | 52.6% (inactive) |
| O=C(c1cc(-c2ccccc2)on1)N1CCC(N2CCCC2)CC1 | 4.99% (inactive) |
| O=C(Nc1ccc2ccccc2n1)c1cc(-c2ccccc2)on1 | -7.7% (inactive) |
| O=C(Nc1nc2ccccc2s1)c1cc(-c2ccccc2)on1 | 14.8% (inactive) |
| CC(C)(C)CCNC(=O)c1cc(-c2ccccc2)on1 | 247% (inactive) |
| COc1ccccc1N1CCN(Cc2ccc(O)c3ncccc23)CC1 | -1.45% (inactive) |
| c1ccc(-c2nnc(Nc3nc(-c4ccccn4)nnc3-c3ccccc3)s2)cc1 | 141% (inactive) |

Tested on: U2OS HRE-luciferase, zinc medium, luminescence
Assay: as above
Conditions: not given
How it was run: as §1

| Compound | AC500 |
| --- | --- |
| c1ccc(CNc2nc(-c3ccccn3)nnc2-c2ccccc2)cc1 | 6.89 µM |
| COc1ccc(CNc2nc(-c3ccccn3)nnc2-c2ccccc2)cc1 | 5.26 µM |
| O=C(NCCCn1ccnc1)c1cc(-c2ccccc2)on1 | 16.4 µM |
| OCCCNc1nc(-c2ccccn2)nnc1-c1ccccc1 | 22.9 µM |
| CN1CCN(c2nc(-c3ccccn3)nnc2-c2ccccc2)CC1 | 15.8 µM |
| c1ccc(-c2nnc(-c3ccccn3)nc2N2CCC(c3ccccc3)C2)cc1 (configuration not stated) | 3.01 µM |
| c1ccc(-c2nnc(-c3ccccn3)nc2NCCc2ccccn2)cc1 | 18 µM |
| Clc1cccc(CNc2nc(-c3ccccn3)nnc2-c2ccccc2)c1 | 2 µM |
| c1ccc(-c2cccc(CNc3nc(-c4ccccn4)nnc3-c3ccccc3)c2)cc1 | 3.69 µM |
| C[C@@H](Nc1nc(-c2ccccn2)nnc1-c1ccccc1)c1ccccc1 | 6.17 µM |
| c1ccc(-c2nnc(-c3ccccn3)nc2NCCCN2CCOCC2)cc1 | 16 µM |
| Cc1ccc(Nc2nc(-c3ccccn3)nnc2-c2ccccc2)cn1 | 17.8 µM |
| c1ccc(-c2nnc(-c3ccccn3)nc2NCc2ccccn2)cc1 | 20.8 µM |
| c1ccc(-c2nnc(-c3ccccn3)nc2N2CCN(c3ccncc3)CC2)cc1 | 15.3 µM |
| c1ccc(-c2nnc(-c3ccccn3)nc2N2CCC(N3CCOCC3)CC2)cc1 | 16.2 µM |
| c1ccc(-c2nnc(-c3ccccn3)nc2NCc2cccnc2)cc1 | 19 µM |
| CN(C)c1nc(-c2ccccn2)nnc1-c1ccccc1 | 20.2 µM |
| CCCCNC(=O)c1cc(-c2ccccc2)on1 | 32.2 µM |
| C[C@@H](Nc1nc(-c2ccccn2)nnc1-c1ccccc1)C1CCCCC1 | 6.94 µM |
| c1ccc(-c2nnc(-c3ccccn3)nc2NCC2CCCCC2)cc1 | 5.43 µM |

| Compound | AC500 |
| --- | --- |
| Cc1cccc(CNc2nc(-c3ccccn3)nnc2-c2ccccc2)c1 | 6.47 µM |
| Cc1ccc(CNc2nc(-c3ccccn3)nnc2-c2ccccc2)cc1 | 7.26 µM |
| c1ccc(-c2ccc(CNc3nc(-c4ccccn4)nnc3-c3ccccc3)cc2)cc1 | 3.41 µM |
| C=CCNc1nc(-c2ccccn2)nnc1-c1ccccc1 | 15 µM |
| CC(Nc1nc(-c2ccccn2)nnc1-c1ccccc1)c1ccccc1 (configuration not stated) | 9.22 µM |
| c1ccc(-c2nnc(-c3ccccn3)nc2NCCN2CCOCC2)cc1 | 15.7 µM |
| Cc1ccccc1CNc1nc(-c2ccccn2)nnc1-c1ccccc1 | 7.16 µM |
| c1ccc(-c2nnc(-c3ccccn3)nc2NCC2CCOCC2)cc1 | 18.8 µM |
| CC(C)(C)c1ccc(CNc2nc(-c3ccccn3)nnc2-c2ccccc2)cc1 | 2.89 µM |
| c1ccc(-c2nnc(-c3ccccn3)nc2NCC2CC2)cc1 | 16.1 µM |
| OCC1CCN(c2nc(-c3ccccn3)nnc2-c2ccccc2)CC1 | 21.1 µM |
| c1ccc(-c2nnc(-c3ccccn3)nc2N2CCC(C3CCCCC3)C2)cc1 (configuration not stated) | 6.32 µM |
| c1ccc(CCNc2nc(-c3ccccn3)nnc2-c2ccccc2)cc1 | 7.94 µM |
| Cc1ccc(CNc2nc(-c3ccccn3)nnc2-c2ccccc2)cc1C | 2.19 µM |
| COc1cccc(CNc2nc(-c3ccccn3)nnc2-c2ccccc2)c1 | 3.92 µM |
| CC(C)(C)CCNc1nc(-c2ccccn2)nnc1-c1ccccc1 | 4.65 µM and 2.47 µM |
| O=C(NCCCCO)c1cc(-c2ccccc2)on1 | 12.1 µM |
| Cc1cccc(Nc2nc(-c3ccccn3)nnc2-c2ccccc2)n1 | 13.2 µM |
| C[C@H](Nc1nc(-c2ccccn2)nnc1-c1ccccc1)C1CCCCC1 | 5.01 µM |
